In ChEMBL document CHEMBL2029264, “Indole-based fibrates as potential hypolipidemic and antiobesity agents” (J Med Chem, 2012):
Calls of active or inactive are those of the source. The calls are words filed in the database; no cut-off is given here.

Legend:
Rattus norvegicus [1] = test: Antihyperlipidemic activity in Triton WR-1339-induced hyperlipidemic rat assessed as decrease in plasma triglyceride level at 100 mg/kg, po relative to control; format: functional; parameters: scale not given: the % may be the effect or the level left
Summary of the method: (§1)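 Triton WR-1339 given to rats to induce hyperlipidemia; oral dosing. Plasma TC, PL, TG in mg/dL; PHLA as […]/h/mL plasma. Mean ± SD of six rats; Triton group compared with control, Triton plus dosed group compared with Triton group.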

Rattus norvegicus [2] = test: Antihyperlipidemic activity in Triton WR-1339-induced hyperlipidemic rat assessed as decrease in plasma total cholesterol level at 50 mg/kg, po; format: functional
Summary of the method: (§2)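 Separate set of Triton WR-1339-induced hyperlipidemic rats, oral doses of 50, 100 and 150 mg/kg. Plasma TC, PL, TG in mg/dL; PHLA as […]/h/mL plasma. Mean ± SD of six rats versus Triton group.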

Rattus norvegicus [3] = test: Antihyperlipidemic activity in Triton WR-1339-induced hyperlipidemic rat assessed as decrease in plasma triglyceride level at 50 mg/kg, po; format: functional; summary of the method: as §2
Rattus norvegicus [4] = test: Antihyperlipidemic activity in Triton WR-1339-induced hyperlipidemic rat assessed as decrease in plasma total cholesterol level at 150 mg/kg, po; format: functional; summary of the method: as §2
Rattus norvegicus [5] = test: Antihyperlipidemic activity in Triton WR-1339-induced hyperlipidemic rat assessed as decrease in plasma phospholipid level at 150 mg/kg, po; format: functional; summary of the method: as §2
Rattus norvegicus [6] = test: Antihyperlipidemic activity in Triton WR-1339-induced hyperlipidemic rat assessed as increase in PHLA enzyme level at 150 mg/kg, po; format: functional; summary of the method: as §2
Rattus norvegicus [7] = test: Antihyperlipidemic activity in Triton WR-1339-induced hyperlipidemic rat assessed as increase in LCAT enzyme level at 50 mg/kg, po; format: functional; summary of the method: as §2
Rattus norvegicus [8] = test: Antihyperlipidemic activity in Triton WR-1339-induced hyperlipidemic rat assessed as increase in LCAT enzyme level at 100 mg/kg, po; format: functional; summary of the method: as §1
Rattus norvegicus [9] = test: Antihyperlipidemic activity in po dosed Triton WR-1339-induced hyperlipidemic rat assessed as decrease in plasma total cholesterol level; format: functional, organism-based; summary of the method: as §1
Rattus norvegicus [10] = test: Toxicity in HFD-induced hyperlipidemic Charles Foster rat assessed as decrease in food intake at 100 mg/kg, po administered for 4 weeks; format: organism-based; parameters: dose 100 mg/kg, route oral; details: in vivo, 672 h
Summary of the method: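 Adult male Charles Foster rats (200−225 g) were kept at 25−26 °C, 50−70% humidity, and a 12/12 h light/dark cycle. They were fed a high-fat diet for 4 weeks to induce hyperlipidemia, then given high-fat diet plus test agent at 100 mg/kg/d for another 4 weeks. Food intake was recorded over the experimental period, with n = 6 per group, and animals were sacrificed after 8 weeks.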

Rattus norvegicus [11] = test: Antiobesity activity in HFD-induced hyperlipidemic Charles Foster rat assessed as decrease in food efficacy ratio at 100 mg/kg, po administered for 4 weeks; format: functional, organism-based; parameters: dose 100 mg/kg
Summary of the method: (§3)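 Adult male Charles Foster rats given high-fat or normal diet 4 weeks, then diet plus vehicle or daily dosing 4 more weeks, sacrificed at week 8. Body weight gain, food intake, food efficiency ratio (weight gain/food intake over the period), and mesenteric, gonadal, inguinal and perirenal fat-pad weights recorded; mean ± SD, n = 6.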

Rattus norvegicus [12] = test: Antiobesity activity in HFD-induced hyperlipidemic Charles Foster rat assessed as decrease in mesenteric fat-pad at 100 mg/kg, po administered for 4 weeks; format: functional, organism-based; parameters: dose 100 mg/kg; summary of the method: as §3
Rattus norvegicus [13] = test: Antiobesity activity in HFD-induced hyperlipidemic Charles Foster rat assessed as decrease in gonadal fat-pad at 100 mg/kg, po administered for 4 weeks; format: functional, organism-based; parameters: dose 100 mg/kg; summary of the method: as §3
Rattus norvegicus [14] = test: Antiobesity activity in HFD-induced hyperlipidemic Charles Foster rat assessed as decrease in perirenal fat-pad at 100 mg/kg, po administered for 4 weeks; format: functional, organism-based; parameters: dose 100 mg/kg; summary of the method: as §3
Rattus norvegicus [15] = test: Antiobesity activity in HFD-induced hyperlipidemic Charles Foster rat assessed as decrease in inguinal fat-pad at 100 mg/kg, po administered for 4 weeks; format: functional, organism-based; parameters: dose 100 mg/kg; summary of the method: as §3
Rattus norvegicus [16] = test: Antihyperlipidemic activity in HFD-induced hyperlipidemic Charles Foster rat assessed as decrease in serum triglyceride level at 100 mg/kg, po administered for 4 weeks relative to control; format: functional; parameters: scale not given: the % may be the effect or the level left
Summary of the method: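 Male Charles Foster rats (200−225 g): high-fat diet 4 weeks, then diet plus daily dosing 4 weeks. Overnight fast, retro-orbital blood in EDTA (3 mg/mL blood), centrifuged to serum. TC, PL, TG in mg/dL; LCAT as nmol cholesterol released/h/L plasma. Mean ± SD; dosed groups compared with high-fat group, P by significance levels.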

Rattus norvegicus [17] = test: Antihyperlipidemic activity in HFD-induced hyperlipidemic Charles Foster rat assessed as decrease in plasma VLDL-phospholipid level at 100 mg/kg, po administered for 4 weeks relative to control; format: functional; parameters: scale not given: the % may be the effect or the level left
Summary of the method: (§4)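 After 4 weeks high-fat feeding plus 4 weeks daily dosing, overnight fast, retro-orbital blood into EDTA tubes. Serum split into VLDL, LDL and HDL by polyanionic precipitation; each fraction assayed for TC, PL, TG and apoprotein (mg/dL plasma). Pooled data from 6 rats/group, mean ± SD, dosed groups compared with high-fat group.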

Rattus norvegicus [18] = test: Antihyperlipidemic activity in HFD-induced hyperlipidemic Charles Foster rat assessed as decrease in plasma VLDL-apoprotein level at 100 mg/kg, po administered for 4 weeks relative to control; format: functional; parameters: scale not given: the % may be the effect or the level left; summary of the method: as §4
Rattus norvegicus [19] = test: Antihyperlipidemic activity in HFD-induced hyperlipidemic Charles Foster rat assessed as decrease in plasma LDL-triglyceride level at 100 mg/kg, po administered for 4 weeks relative to control; format: functional; parameters: scale not given: the % may be the effect or the level left; summary of the method: as §4
Rattus norvegicus [20] = test: Antihyperlipidemic activity in HFD-induced hyperlipidemic Charles Foster rat assessed as decrease in plasma LDL-apoprotein level at 100 mg/kg, po administered for 4 weeks relative to control; format: functional; parameters: scale not given: the % may be the effect or the level left; summary of the method: as §4
Rattus norvegicus [21] = test: Antihyperlipidemic activity in HFD-induced hyperlipidemic Charles Foster rat assessed as increase in plasma HDL-total cholesterol level at 100 mg/kg, po administered for 4 weeks relative to control; format: functional; summary of the method: as §4
Rattus norvegicus [22] = test: Antihyperlipidemic activity in HFD-induced hyperlipidemic Charles Foster rat assessed as increase in plasma HDL-phospholipid level at 100 mg/kg, po administered for 4 weeks relative to control; format: functional; summary of the method: as §4
Rattus norvegicus [23] = test: Antihyperlipidemic activity in HFD-induced hyperlipidemic Charles Foster rat assessed as decrease in liver triglyceride level at 100 mg/kg, po administered for 4 weeks relative to control; format: functional; parameters: scale not given: the % may be the effect or the level left
Summary of the method: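 Adult male Charles Foster rats (200−225 g), high-fat diet 4 weeks, then diet plus daily dosing 4 more weeks; overnight fast, sacrifice, liver washed in cold 0.15 M KCl and held at 4 °C. Lipids extracted from liver homogenate in CHCl3/CH3OH (2:1 v/v), TC, PL and TG read in mg/g; pooled data from 6 rats/group, mean ± SD.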

Rattus norvegicus [24] = test: Antihyperlipidemic activity in HFD-induced hyperlipidemic Charles Foster rat assessed as decrease in macrovesicular steatosis at 100 mg/kg, po administered for 4 weeks by light microscopic analysis; format: functional, organism-based; parameters: dose 100 mg/kg
Summary of the method: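 Rats on high-fat diet 4 weeks, then diet plus daily dosing for another 4 weeks before sacrifice. Liver sections 4 μm thick, stained with Ehrlich's hematoxylin and eosin, examined by light microscope for centrilobular macrovesicular steatosis.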

Rattus norvegicus [25] = test: Antihyperlipidemic activity in HFD-induced hyperlipidemic Charles Foster rat assessed as increase in [I125]-LDL catabolism in plasma membrane of liver at 100 mg/kg/day, po administered for 4 weeks; format: functional
Summary of the method: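 Rats on 8 weeks total of high-fat diet, dosed daily for the last 4 weeks, then sacrificed. Human serum LDL radiolabeled with I125; specific binding to liver plasma membrane preparation measured as receptor-mediated LDL catabolism. Mean ± SD, n = 6.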

Row | Structure (SMILES) | Activity (Rattus norvegicus [1]) [%] | Activity (Rattus norvegicus [2]) [mg/dL] | Activity (Rattus norvegicus [3]) [mg/dL] | Activity (Rattus norvegicus [4]) [mg/dL] | Activity (Rattus norvegicus [5]) [mg/dL] | percent increase (Rattus norvegicus [6]) [%] | Activity (Rattus norvegicus [7]) [nmol/h/mL] | Activity (Rattus norvegicus [8]) [nmol/h/mL] | Activity (Rattus norvegicus [9]) | Activity (Rattus norvegicus [10]) | Activity (Rattus norvegicus [11]) | Activity (Rattus norvegicus [12]) | Activity (Rattus norvegicus [13]) | Activity (Rattus norvegicus [14]) | Activity (Rattus norvegicus [15]) | Activity (Rattus norvegicus [16]) [%] | Activity (Rattus norvegicus [17]) [%] | Activity (Rattus norvegicus [18]) [%] | Activity (Rattus norvegicus [19]) [%] | Activity (Rattus norvegicus [20]) [%] | other results
1 | CCOC(=O)CCCOc1ccc(C(c2cn(C)c3ccccc23)c2cn(C)c3ccccc23)cc1 | 27 | 15 | 13 | 35 | 29 | 20 | 11 | 15 | Dose-dependent effect | Non-toxic | Active | Active | Active | Active | Active | 27 | 11 | 33 | 25 | 21 | Activity (Rattus norvegicus [21]): 12%; Activity (Rattus norvegicus [22]): 8%; Activity (Rattus norvegicus [23]): 24%; Activity (Rattus norvegicus [24]): Active; Activity (Rattus norvegicus [25]): 18%
2 | CCOC(=O)C(C)Oc1ccc(C(c2cn(CC)c3ccccc23)c2cn(CC)c3ccccc23)cc1 (stereo not given) | 25 | 16 | 12 | 33 | 29 | 15 | 8 | 12 | Dose-dependent effect | Non-toxic | Active | Active | Active | Active | Active | 25 | 16 | 26 | 21 | 25 | Activity (Rattus norvegicus [21]): 14%; Activity (Rattus norvegicus [22]): 13%; Activity (Rattus norvegicus [23]): 27%; Activity (Rattus norvegicus [24]): Active; Activity (Rattus norvegicus [25]): 24%
